From ChEMBL document CHEMBL5653631, “A Potent and Selective ULK1 Inhibitor Suppresses Autophagy and Sensitizes Cancer Cells to Nutrient Stress” (iScience, 2018)

What was measured:
[1] = biological target: Aurora kinase B (Homo sapiens) (UniProt Q96GD4); assay: Inhibition of human recombinant AurB at 500 nM in presence of ATP by radiometric assay relative to control
In short: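 Part of a radiometric in vitro activity panel of 327 recombinant human kinases. Each kinase was tested in duplicate at one inhibitor concentration. Activity remaining was expressed as a percentage of the vehicle control, and percent inhibition was taken as 100 minus that value.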

[2] = biological target: Ribosomal protein S6 kinase alpha-5 (Homo sapiens) (UniProt O75582); assay: Inhibition of human recombinant MSK1 at 500 nM in presence of ATP by radiometric assay relative to control
Sequence of Ribosomal protein S6 kinase alpha-5 (Homo sapiens) (O75582 whole entry, looked up): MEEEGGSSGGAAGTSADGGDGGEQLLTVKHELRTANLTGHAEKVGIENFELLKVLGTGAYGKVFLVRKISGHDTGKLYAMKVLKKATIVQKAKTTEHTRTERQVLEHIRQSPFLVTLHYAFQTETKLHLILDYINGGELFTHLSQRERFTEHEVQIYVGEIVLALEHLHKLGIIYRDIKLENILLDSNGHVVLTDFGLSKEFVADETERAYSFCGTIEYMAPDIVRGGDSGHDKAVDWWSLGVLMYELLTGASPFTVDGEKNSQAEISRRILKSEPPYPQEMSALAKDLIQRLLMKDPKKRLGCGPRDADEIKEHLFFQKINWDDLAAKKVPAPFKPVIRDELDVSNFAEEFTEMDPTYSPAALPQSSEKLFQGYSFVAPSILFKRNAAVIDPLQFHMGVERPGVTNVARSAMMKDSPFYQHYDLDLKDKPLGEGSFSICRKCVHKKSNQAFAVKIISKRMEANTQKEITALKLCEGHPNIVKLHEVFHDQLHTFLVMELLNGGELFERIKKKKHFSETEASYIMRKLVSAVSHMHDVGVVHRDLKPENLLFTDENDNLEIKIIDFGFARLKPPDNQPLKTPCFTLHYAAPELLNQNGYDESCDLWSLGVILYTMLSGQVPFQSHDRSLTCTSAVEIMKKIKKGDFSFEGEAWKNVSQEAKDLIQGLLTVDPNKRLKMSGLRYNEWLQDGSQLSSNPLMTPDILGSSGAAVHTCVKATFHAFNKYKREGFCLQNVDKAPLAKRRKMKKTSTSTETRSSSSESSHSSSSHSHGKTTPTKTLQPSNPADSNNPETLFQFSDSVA

[3] = biological target: T1, Bone morphogenetic protein receptor type-2 (Homo sapiens) (UniProt Q13873); assay: Inhibition of human recombinant BMPR2 at 500 nM related to control ULK1
T1 sequence (whole entry): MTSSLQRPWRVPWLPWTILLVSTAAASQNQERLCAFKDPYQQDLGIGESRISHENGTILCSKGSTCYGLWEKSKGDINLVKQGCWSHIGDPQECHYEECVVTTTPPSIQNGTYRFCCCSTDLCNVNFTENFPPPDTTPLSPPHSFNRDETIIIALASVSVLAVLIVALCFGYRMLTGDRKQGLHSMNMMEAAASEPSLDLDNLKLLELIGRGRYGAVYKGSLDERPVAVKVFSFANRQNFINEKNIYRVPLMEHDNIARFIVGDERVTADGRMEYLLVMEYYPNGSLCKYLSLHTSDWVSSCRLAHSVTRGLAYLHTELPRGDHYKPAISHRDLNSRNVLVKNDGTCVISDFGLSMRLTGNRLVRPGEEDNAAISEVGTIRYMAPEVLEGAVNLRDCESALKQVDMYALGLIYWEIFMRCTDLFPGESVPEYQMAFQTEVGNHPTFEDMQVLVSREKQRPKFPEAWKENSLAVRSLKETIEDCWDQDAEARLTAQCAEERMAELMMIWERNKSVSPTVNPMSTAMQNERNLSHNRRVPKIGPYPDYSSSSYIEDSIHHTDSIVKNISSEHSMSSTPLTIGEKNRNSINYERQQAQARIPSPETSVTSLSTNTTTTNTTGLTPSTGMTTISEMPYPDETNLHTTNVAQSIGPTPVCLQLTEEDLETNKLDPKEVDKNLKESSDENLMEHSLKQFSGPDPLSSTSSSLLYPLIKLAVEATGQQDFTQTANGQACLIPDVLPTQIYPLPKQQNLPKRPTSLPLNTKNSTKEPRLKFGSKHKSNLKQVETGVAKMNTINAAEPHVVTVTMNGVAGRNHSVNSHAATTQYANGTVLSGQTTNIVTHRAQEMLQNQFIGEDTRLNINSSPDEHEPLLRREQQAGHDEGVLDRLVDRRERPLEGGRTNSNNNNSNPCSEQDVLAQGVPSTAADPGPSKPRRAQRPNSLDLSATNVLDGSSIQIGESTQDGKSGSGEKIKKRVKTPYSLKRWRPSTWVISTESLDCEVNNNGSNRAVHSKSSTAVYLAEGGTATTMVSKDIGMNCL

[4] = biological target: MAP kinase-interacting serine/threonine-protein kinase 2 (Homo sapiens, UniProt Q9HBH9); assay: Inhibition of human recombinant MNK2 at 15 nM related to control ULK1
Sequence of MAP kinase-interacting serine/threonine-protein kinase 2 (Q9HBH9 whole entry, looked up): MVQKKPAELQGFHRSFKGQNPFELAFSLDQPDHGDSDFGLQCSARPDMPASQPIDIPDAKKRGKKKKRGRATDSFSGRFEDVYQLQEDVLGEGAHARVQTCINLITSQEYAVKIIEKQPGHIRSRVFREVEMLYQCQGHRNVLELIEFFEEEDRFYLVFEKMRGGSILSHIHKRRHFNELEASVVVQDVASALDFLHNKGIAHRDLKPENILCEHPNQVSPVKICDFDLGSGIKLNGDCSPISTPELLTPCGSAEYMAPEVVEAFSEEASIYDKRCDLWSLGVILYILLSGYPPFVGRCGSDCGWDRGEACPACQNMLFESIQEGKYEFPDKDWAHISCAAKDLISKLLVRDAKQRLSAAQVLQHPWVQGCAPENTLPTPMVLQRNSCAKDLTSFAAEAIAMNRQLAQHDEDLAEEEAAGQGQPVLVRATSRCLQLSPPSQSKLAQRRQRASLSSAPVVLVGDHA

[5] = biological target: T2, Serine/threonine-protein kinase 17B (Homo sapiens) (UniProt O94768); assay: Inhibition of human recombinant DRAK2 at 15 nM in presence of ATP by radiometric assay relative to control
T2 sequence (whole entry): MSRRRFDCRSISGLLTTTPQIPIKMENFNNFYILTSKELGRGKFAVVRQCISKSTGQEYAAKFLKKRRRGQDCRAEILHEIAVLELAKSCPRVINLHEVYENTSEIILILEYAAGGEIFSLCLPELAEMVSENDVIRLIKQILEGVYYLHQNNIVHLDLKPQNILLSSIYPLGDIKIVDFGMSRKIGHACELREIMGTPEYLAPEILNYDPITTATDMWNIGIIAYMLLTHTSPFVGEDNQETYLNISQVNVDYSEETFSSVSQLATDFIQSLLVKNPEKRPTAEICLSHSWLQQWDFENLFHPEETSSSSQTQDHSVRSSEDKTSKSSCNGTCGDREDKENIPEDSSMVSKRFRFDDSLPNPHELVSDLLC

[6] = biological target: Fibroblast growth factor receptor 2 (Homo sapiens) (UniProt P21802); assay: Inhibition of human recombinant FGFR2 at 15 nM related to control ULK1
Sequence of Fibroblast growth factor receptor 2 (Homo sapiens) (P21802 22-821 limits assumed): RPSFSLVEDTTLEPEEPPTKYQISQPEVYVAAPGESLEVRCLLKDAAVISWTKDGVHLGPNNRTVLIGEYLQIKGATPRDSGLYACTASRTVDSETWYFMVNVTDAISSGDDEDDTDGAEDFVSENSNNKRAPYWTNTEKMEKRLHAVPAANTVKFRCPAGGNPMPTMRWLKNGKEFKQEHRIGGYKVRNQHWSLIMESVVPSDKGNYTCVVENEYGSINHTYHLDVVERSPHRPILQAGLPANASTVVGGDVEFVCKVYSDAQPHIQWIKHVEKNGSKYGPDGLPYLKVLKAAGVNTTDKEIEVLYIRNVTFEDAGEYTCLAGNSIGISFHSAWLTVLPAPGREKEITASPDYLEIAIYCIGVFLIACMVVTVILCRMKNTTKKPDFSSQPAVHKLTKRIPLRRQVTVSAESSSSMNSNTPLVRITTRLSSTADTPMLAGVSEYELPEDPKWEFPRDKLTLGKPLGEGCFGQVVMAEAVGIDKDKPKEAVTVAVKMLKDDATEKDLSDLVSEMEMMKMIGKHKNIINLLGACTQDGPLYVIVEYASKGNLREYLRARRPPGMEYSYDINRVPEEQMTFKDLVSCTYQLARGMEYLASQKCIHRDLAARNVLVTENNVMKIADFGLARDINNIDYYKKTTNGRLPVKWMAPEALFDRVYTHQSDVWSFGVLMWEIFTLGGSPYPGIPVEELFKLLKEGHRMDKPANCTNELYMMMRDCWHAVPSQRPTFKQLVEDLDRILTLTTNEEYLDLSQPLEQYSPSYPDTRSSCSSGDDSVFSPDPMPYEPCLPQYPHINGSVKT

[7] = biological target: T3, Ephrin type-A receptor 3 (Homo sapiens) (UniProt P29320); assay: Inhibition of human recombinant EphA3 at 40 nM in presence of ATP by radiometric assay relative to control
T3 sequence (whole entry): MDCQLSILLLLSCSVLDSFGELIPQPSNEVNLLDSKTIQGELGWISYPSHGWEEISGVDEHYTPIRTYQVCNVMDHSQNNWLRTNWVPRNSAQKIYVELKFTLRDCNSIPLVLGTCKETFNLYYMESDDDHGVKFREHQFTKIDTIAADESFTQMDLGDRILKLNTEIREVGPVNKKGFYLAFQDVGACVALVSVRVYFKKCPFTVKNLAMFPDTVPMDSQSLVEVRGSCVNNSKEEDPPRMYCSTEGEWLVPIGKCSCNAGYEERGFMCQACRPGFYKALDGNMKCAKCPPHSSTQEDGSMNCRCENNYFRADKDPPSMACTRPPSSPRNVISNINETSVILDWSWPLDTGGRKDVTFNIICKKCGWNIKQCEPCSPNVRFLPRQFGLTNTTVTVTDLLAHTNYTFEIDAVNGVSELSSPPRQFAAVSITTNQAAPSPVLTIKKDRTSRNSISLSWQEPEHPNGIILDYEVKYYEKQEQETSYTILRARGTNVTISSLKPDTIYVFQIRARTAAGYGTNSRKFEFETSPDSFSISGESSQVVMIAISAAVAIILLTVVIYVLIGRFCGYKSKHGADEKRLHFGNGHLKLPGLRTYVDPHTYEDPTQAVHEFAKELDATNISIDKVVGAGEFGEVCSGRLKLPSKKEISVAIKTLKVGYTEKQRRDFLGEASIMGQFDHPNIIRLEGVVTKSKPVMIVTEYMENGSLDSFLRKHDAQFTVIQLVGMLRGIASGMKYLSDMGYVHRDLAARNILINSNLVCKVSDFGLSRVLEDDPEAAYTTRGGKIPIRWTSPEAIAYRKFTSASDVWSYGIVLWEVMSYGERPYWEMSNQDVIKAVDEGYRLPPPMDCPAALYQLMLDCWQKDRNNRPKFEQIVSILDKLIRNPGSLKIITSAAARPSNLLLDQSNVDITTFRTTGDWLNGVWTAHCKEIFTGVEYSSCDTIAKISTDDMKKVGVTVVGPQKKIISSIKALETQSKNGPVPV

[8] = biological target: Serine/threonine-protein kinase PAK 4 (Homo sapiens) (UniProt O96013); assay: Inhibition of human recombinant PAK4 at 40 nM related to control ULK1
Sequence of Serine/threonine-protein kinase PAK 4 (Homo sapiens) (O96013 whole entry, looked up): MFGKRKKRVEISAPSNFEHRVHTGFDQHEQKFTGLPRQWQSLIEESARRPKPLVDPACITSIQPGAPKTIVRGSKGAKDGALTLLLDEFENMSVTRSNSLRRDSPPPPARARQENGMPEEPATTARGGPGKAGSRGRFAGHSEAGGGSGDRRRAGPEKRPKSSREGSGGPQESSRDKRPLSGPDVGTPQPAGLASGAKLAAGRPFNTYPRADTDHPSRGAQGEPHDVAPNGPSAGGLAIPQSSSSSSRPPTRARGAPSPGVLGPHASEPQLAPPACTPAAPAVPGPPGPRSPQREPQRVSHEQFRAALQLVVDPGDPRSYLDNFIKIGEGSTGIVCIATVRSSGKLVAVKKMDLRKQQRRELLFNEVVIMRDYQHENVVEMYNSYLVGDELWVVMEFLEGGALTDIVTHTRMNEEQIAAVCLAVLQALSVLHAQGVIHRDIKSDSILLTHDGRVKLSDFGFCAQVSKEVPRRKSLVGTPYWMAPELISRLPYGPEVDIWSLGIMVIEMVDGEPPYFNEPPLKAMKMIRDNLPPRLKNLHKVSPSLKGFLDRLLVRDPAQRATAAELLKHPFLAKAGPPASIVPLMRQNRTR

Sequence of Aurora kinase B (Homo sapiens) (Q96GD4 whole entry): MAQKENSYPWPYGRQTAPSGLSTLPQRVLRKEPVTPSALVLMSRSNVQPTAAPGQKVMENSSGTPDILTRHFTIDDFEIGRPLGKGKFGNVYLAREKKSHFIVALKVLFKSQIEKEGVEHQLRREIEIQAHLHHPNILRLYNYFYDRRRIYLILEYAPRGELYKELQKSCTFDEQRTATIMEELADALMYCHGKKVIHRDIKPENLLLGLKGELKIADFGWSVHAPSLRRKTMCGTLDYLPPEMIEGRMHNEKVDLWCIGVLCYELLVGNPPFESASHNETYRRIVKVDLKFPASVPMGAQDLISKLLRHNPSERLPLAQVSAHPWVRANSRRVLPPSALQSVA

For `CNC(=O)c1ccccc1Oc1nc(Nc2cc(OC)c(OC)c(OC)c2)ncc1Br`, the inhibition [1] was 92%, the inhibition [2] was 11% and the fold change (FC) [3] was 0.
With `CC(C)[C@H](NC(=O)c1cc(-c2cnn3cc(-c4ccc(OCCN5CCCCC5)cc4)cnc23)cs1)C(F)(F)F` the fold change (FC) [4] was 0.3, the inhibition [5] was 69% and the fold change (FC) [6] was 0.
Work on `O=C(N[C@@H](C1CC1)C(F)(F)F)c1cc(-c2cnn3cc(-c4ccc(F)cc4)cnc23)cs1` yielded an inhibition [7] of 15% and a fold change (FC) [8] of 0.11.
